Values after ≈ are worked out from the molar mass of the structure shown. Active and inactive are the calls of the source. The rule behind the calls is not given here.
Assays:
Mus musculus [1] = test: Toxicity in CD1 mouse assessed as change in testosterone levels at 2 to 10 mg/kg, po for 7 days by enzyme immunoassay relative to control; assay type: organism-based; parameters: dose 2-10 mg/kg, route oral; details: in vivo, 168 h
In short: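 Male CD1 mice treated orally at two regimens (2 or 10 mg/kg daily, 7 days); sera collected for testosterone determination, values plotted for individual mice.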

Mus musculus [2] = test: Defect in spermatogenesis in CD1 mouse testicular tubules at 10 mg/kg, ip after 7 days; assay type: functional, organism-based; parameters: dose 10 mg/kg
In short: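 Male mice dosed intraperitoneally at 10 mg/kg daily for 7 days (n = 4); testicular tubules examined histologically one day post-treatment for retained spermatids, with defects quantified.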

Plasma [3] = test: Fraction unbound in CD1 mouse plasma; assay type: ADME, cell-free
In short: (§1)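 Binding to CD-1 mouse plasma proteins tested at 1.0 × 10–5 M; percent bound and percent recovery reported.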

Plasma [4] = test: Plasma protein binding in CD1 mouse at 10^-5 M; assay type: ADME, cell-free; details: 10 µM; in short: as §1
[5] = Permeability from basolateral to apical side in human Caco2 cellsassessed as drug recovery at 10^-5 M at pH 6.5 to 7.4; assay type: ADME, cell-based; details: Caco-2, pH 6.5, read-out: permeability
In short: (§2)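 Caco-2 monolayers with apical/basolateral pH gradient 6.5/7.4, compound at 1.0 × 10–5 M; apparent permeability (cm/s) measured in A→B and B→A directions, with percent recovery reported.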

Mus musculus [6] = test: Inhibition of spermatogenesis in CD1 mouse assessed as change in morphology of caudal epididymides at 10 mg/kg, po for 7 days measured after 1 month by bright-field microscopic analysis; assay type: functional, organism-based; parameters: dose 10 mg/kg
In short: (§3)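 Male CD1 mice dosed by oral gavage at 2 or 10 mg/kg daily for 7 days, controls vehicle only; testes and epididymides collected one month post-treatment for histological staging of tubules (spermatid alignment at stage VIII, sperm release at stage IX).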

[7] = Metabolic stability in CD1 mouse liver microsomes assessed as parent compound remaining at 10^-6 M after 60 mins; assay type: ADME, Microsome; details: read-out: Stability
In short: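 CD-1 mouse liver microsomes incubated with compound at 1.0 × 10–6 M for 60 min; percent parent compound remaining determined.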

Mus musculus [8] = test: Effect on spermatogenesis in CD1 mouse assessed as disruptive effect on spermatid alignment at 10 mg/kg, iv after 6 days; assay type: functional, organism-based; parameters: dose 10 mg/kg
In short: (§4)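 Male mice given 10 mg/kg intravenously daily; testes examined histologically at end of treatment (6 days, n = 2; 7 days, n = 2) for spermatid alignment and sperm release into the lumen; vehicle controls.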

Mus musculus [9] = test: Effect on spermatogenesis in CD1 mouse assessed as sperm release into testicular lumen at 10 mg/kg, iv after 6 days; assay type: functional, organism-based; parameters: dose 10 mg/kg; in short: as §4
Mus musculus [10] = test: Toxicity in CD1 mouse assessed as change in body weight at 2 to 10 mg/kg, po; assay type: organism-based; parameters: dose 2-10 mg/kg, route oral; details: in vivo
In short: (§5)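 Male CD1 mice gavaged daily with 2 or 10 mg/kg for 7 days, vehicle controls; body weight followed throughout; testes weighed one month post-treatment; mean ± SD of five mice per regimen, paired Student's t-test against age-matched controls.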

Mus musculus [11] = test: Inhibition of spermatogenesis in CD1 mouse assessed as asynchronization of spermatogenic cell association at 10 mg/kg, po for 7 days measured after 1 month by bright-field microscopic analysis; assay type: functional, organism-based; parameters: dose 10 mg/kg; in short: as §3
Mus musculus [12] = test: Toxicity in CD1 mouse assessed as change in testicular weight at 2 to 10 mg/kg, po for 7 days relative to control; assay type: organism-based; parameters: dose 2-10 mg/kg, route oral; details: in vivo, 168 h; in short: as §5
[13] = target: T1, Retinoic acid receptor alpha (Homo sapiens) (UniProt P10276); test: Antagonist activity at human RARalpha expressed in human HeLa cells assessed as inhibition of ATRA-induced RARE transactivation after 24 hrs by chloramphenicol acetyltransferase reporter gene assay; assay type: cell-based
T1 sequence (whole entry): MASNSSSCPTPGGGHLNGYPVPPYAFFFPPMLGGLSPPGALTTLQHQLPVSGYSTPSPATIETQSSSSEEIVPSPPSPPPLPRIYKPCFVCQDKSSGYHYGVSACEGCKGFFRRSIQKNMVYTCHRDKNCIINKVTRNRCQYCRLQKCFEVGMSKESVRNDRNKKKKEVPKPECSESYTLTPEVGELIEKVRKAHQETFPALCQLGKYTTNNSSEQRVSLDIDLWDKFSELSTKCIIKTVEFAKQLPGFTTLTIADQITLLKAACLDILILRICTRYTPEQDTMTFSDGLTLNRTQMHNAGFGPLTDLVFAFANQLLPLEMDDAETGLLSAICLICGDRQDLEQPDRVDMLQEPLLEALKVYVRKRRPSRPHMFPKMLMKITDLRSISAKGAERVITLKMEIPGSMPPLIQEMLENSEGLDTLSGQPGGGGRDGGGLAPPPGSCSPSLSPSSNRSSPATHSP
In short: (§6)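 HeLa cells cotransfected with RAR constructs and a constant beta-galactosidase plasmid as internal control, given 10–7 M ATRA (submaximal) plus increasing concentrations of compound; CAT reporter expression measured after 24 h. RARα, RARβ and RARγ tested. Vehicle control was dilution medium without retinoid; ATRA served as positive control.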

Mus musculus [14] = test: Inhibition of spermatogenesis in CD1 mouse assessed as change in motility of epididymal sperm at 10 mg/kg, po for 7 days measured after 1 month by bright-field microscopic analysis; assay type: functional, organism-based; parameters: dose 10 mg/kg
[15] = target: T1, Retinoic acid receptor alpha (Homo sapiens); test: Antagonist activity at human RARalpha expressed in human HeLa cells assessed as inhibition of ATRA-induced RARE-chloramphenicol acetyltransferase reporter gene expression after 24 hrs by transactivation competition assay; assay type: cell-based; in short: as §6
[16] = Chemical stability of the compound by HPLC-MS analysis; assay type: physicochemical
[17] = Drug uptake in CD1 mouse testes at 3 mg/kg, iv; assay type: ADME, organism-based, Testis; parameters: dose 3 mg/kg, route intravenous; details: in vivo
Mus musculus [18] = test: Inhibition of spermatogenesis in CD1 mouse assessed as change in sperm release at stage 9 into lumen in testes at 2 to 10 mg/kg, po for 7 days measured after 1 month by bright-field microscopic analysis relative to control; assay type: functional, organism-based; in short: as §3
[19] = Metabolic stability in CD1 mouse intestinal microsomes assessed as parent compound remaining at 10^-6 M after 60 mins; assay type: ADME, Intestine; details: read-out: Stability
In short: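 CD-1 mouse intestinal microsomes incubated with compound at 1.0 × 10–6 M for 60 min; percent parent remaining determined.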

Mus musculus [20] = test: Effect on spermatogenesis in CD1 mouse assessed as sperm release into testicular lumen at 10 mg/kg, iv after 7 days; assay type: functional, organism-based; parameters: dose 10 mg/kg; in short: as §4
Mus musculus [21] = test: Effect on spermatogenesis in CD1 mouse assessed as disruptive effect on spermatid alignment at 10 mg/kg, iv after 7 days; assay type: functional, organism-based; parameters: dose 10 mg/kg; in short: as §4
Caco-2 [22] = test: Permeability from basolateral to apical side in human Caco2 cells at 10^-5 M at pH 6.5 to 7.4; assay type: ADME, cell-based; details: caco-2, pH 6.5, 10 µM; in short: as §2
[23] = Aqueous solubility of the compound in PBS at pH 7.4; assay type: physicochemical; details: buffer
In short: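 Aqueous solubility determined in PBS buffer, pH 7.4; tested range <1–200 μM.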

Mus musculus [24] = test: Effect on spermatogenesis in CD1 mouse at 10 mg/kg, iv for 7 days measured after 4 weeks; assay type: functional, organism-based; parameters: dose 10 mg/kg
In short: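 Male mice dosed intravenously at 10 mg/kg; testes examined histologically 4 weeks post-treatment for spermatogenesis.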

[25] = Partition coefficient, log D of the compound in n-octanol-PBS at 10^-4 M at pH 7.4; assay type: physicochemical; details: octanol/water, pH 7.4, 100 µM
In short: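 log D determined at pH 7.4 by n-octanol/PBS partitioning, reported as weighted average.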

Mus musculus [26] = test: Inhibition of spermatogenesis in CD1 mouse assessed as change in alignment of step 16 spermatids at lumen in stage 8 tubules in testes at 2 to 10 mg/kg, po for 7 days measured after 1 month by bright-field microscopic analysis relative to control; assay type: functional, organism-based; in short: as §3
[27] = Drug uptake in CD1 mouse testes at 39 mg/kg, po; assay type: ADME, organism-based, Testis; parameters: dose 39 mg/kg, route oral; details: in vivo
Mus musculus [28] = test: Inhibition of spermatogenesis in CD1 mouse assessed as presence of vacuolar-like spaces at 10 mg/kg, po for 7 days measured after 1 month by bright-field microscopic analysis; assay type: functional, organism-based; parameters: dose 10 mg/kg; in short: as §3
[29] = Permeability from apical to basolateral side in human Caco2 cells assessed as drug recovery at 10^-5 M at pH 6.5 to 7.4; assay type: ADME, cell-based; details: Caco-2, pH 6.5, read-out: permeability; in short: as §2
Plasma [30] = test: Drug recovery in CD1 mouse plasma 10^-5 M; assay type: ADME, cell-free; details: 10 µM; in short: as §1
Caco-2 [31] = test: Permeability from apical to basolateral side in human Caco2 cells at 10^-5 M at pH 6.5 to 7.4; assay type: ADME, cell-based; details: caco-2, pH 6.5, 10 µM; in short: as §2
Mus musculus [32] = test: Effect on spermatogenesis in CD1 mouse assessed as sperm release into testicular lumen at 2 to 10 mg/kg, po for 7 days; assay type: functional, organism-based; in short: as §3
Mus musculus [33] = test: Effect on spermatogenesis in CD1 mouse assessed as disruptive effect on spermatid alignment at 2 to 10 mg/kg, po for 7 days; assay type: functional, organism-based; in short: as §3

SMILES | Activity (Mus musculus [1]) | PPB (Plasma [4]) [%] | inhibition (Mus musculus [6]) | remaining at 1 h, 1 µM [7] [%] | Activity (Mus musculus [10]) | inhibition (Mus musculus [11]) | Activity (Mus musculus [12]) | inhibition (Mus musculus [14]) | Stability [16] | inhibition (Mus musculus [18]) | solubility [23] [µM] | logD [25] | inhibition (Mus musculus [26]) | inhibition (Mus musculus [28]) | recovery at 10 µM [29] [%] | Drug recovery (Plasma [30]) [%] | permeability (Caco-2 [31]) [×10⁻⁶ cm/s] | other results
Cc1ccc(C2=CCC(C)(C)c3ccc(C(=O)Nc4ccc(C(=O)O)cc4)cc32)cc1 | Non-toxic | 99.2 | inactive | 49 | Non-toxic | inactive | Non-toxic | inactive | Stable | inactive | 136 (≈ 56 µg/mL) | 3.84 | inactive | inactive | 20 | 99.8 | 8.3 | Activity (Mus musculus [2]): Active; Fu (Plasma [3]): 0.8%; recovery at 10 µM [5]: 46%; Activity (Mus musculus [8]): Active; Activity (Mus musculus [9]): Active; Activity [13]: Active; Activity [15]: Active; Drug uptake [17]: Active; remaining at 1 h, 1 µM [19]: 86%; Activity (Mus musculus [20]): Active; Activity (Mus musculus [21]): Active; permeability (Caco-2 [22]): 0.7 ×10⁻⁶ cm/s; Activity (Mus musculus [24]): inactive; Drug uptake [27]: Not Active
CC1(C)CC=C(c2cnc3ccccc3c2)c2cc(C(=O)Nc3ccc(C(=O)O)cc3)ccc21 | Non-toxic |  | inactive |  | Non-toxic | inactive | Non-toxic | inactive |  | inactive |  |  | inactive | inactive |  |  |  | 
CC1(C)CC=C(c2ccccc2)c2cc(/C=C/c3ccc(C(=O)O)cc3)ccc21 |  | 95.3 |  | 79 |  |  |  |  | Stable |  | 3.1 (≈ 1.18 µg/mL) | 3.25 |  |  | 14 | 93.3 | < 0.7 | Activity (Mus musculus [32]): Active; Activity (Mus musculus [33]): Active
